RBBP9 inh = human RBBP9 hydrolase inhibition | O75884 | inhibition, % at 7.94 µM | recombinant RBBP9, FP-Rh probe fluorescence polarization | AID 1515 | hit rate 0.2% among 220,000;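 active = inhibition above the campaign mean of all tested compounds plus 3 SD, cut at about 14% in these data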;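 note: plate controls were DMSO wells with RBBP9 for no effect and wells lacking RBBP9 protein for full effect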
Target sequence (O75884 whole entry, looked up): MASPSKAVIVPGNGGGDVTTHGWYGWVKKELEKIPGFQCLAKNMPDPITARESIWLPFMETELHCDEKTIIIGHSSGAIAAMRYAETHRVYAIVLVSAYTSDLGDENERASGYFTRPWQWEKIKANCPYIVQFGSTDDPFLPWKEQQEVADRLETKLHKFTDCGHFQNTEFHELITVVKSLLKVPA
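Assay system: recombinant human RBBP9; Reagent: Serine-hydrolase probe FP-Rh, 375 nM pre-mixing; Doses: 7.94 µM single dose, 0.794% DMSO; Incubation: 30 min then 45 min, 25 °C; Detection: fluorescence polarization (mP), excitation 525 nm, emission 598 nm; Evaluation: percent inhibition from mP, scaled between DMSO and no-protein wells.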
14-3-3 Bad PPI = disrupts binding of bovine 14-3-3 zeta to phospho-Bad peptide; P63103; TR-FRET 14-3-3zeta/Dy647-pBad peptide displacement, 1 h; hit rate 0.71% among 220,000; inhibition, % at 21.7 µM;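 active = inhibition above about 70%, limit read from the data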;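 note: 0% = full 14-3-3 plus peptide FRET controls and 100% = background without 14-3-3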
p47phox inh = p47phox (human) inhibition; p47phox/p22phox peptide binding, fluorescence polarization, 2 h; inhibition, % at 24.7 µM; hit rate 0.53% among 220,000;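 note: 0% = p47phox with labelled peptide and 100% = labelled peptide alone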
Target sequence (P14598 whole entry, looked up): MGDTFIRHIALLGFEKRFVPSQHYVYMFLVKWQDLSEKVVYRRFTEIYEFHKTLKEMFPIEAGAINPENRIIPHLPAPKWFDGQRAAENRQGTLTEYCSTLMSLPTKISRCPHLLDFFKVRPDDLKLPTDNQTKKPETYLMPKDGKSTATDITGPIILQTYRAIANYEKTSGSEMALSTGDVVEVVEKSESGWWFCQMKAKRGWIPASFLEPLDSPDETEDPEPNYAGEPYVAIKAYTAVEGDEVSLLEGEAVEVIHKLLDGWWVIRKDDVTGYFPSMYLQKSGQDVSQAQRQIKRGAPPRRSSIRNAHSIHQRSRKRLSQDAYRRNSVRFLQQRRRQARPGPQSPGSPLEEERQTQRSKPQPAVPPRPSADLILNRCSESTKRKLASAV
Wee1 stabilizer = inhibitors of human Wee1 degradation; P30291; hit rate 1.2% among 220,000; HeLa Luc-Wee1K328M stability, luciferase luminescence; 100% = proteasome inhibitor MG132 effect; reporter increase, % at 5 µM;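 active = activation above the mean of all tested compounds plus 3 SD, set per screening run, cut at about 8.8% in these data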;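 note: cells exposed to compound for 20 h before luminescence read; 0% = DMSO alone and 100% = MG132 at 30 µM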
eIF4E 4G PPI = blocks eIF4E binding to eIF4G; inhibition, % at 21.7 µM; TR-FRET eIF4E-eIF4GI(517-606) binding, 2 h; AID 782; hit rate 0.37% among 220,000;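 note: 0% = full FRET control wells and 100% = background wells lacking eIF4GI fragment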
RBBP9 inh conf = human RBBP9 inhibition, confirmation | shares compounds with RBBP9 inh | recombinant RBBP9, FP-Rh probe fluorescence polarization | inhibition, % at 7.94 µM | hit rate 36% among 410 | AID 1537;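 active = inhibition above the hit cutoff derived for the primary screen, cut at about 15% in these data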;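 note: 0% = RBBP9 with DMSO and 100% = wells lacking RBBP9 protein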
* hit, by the source's call; / = not tested or not shown; ! = a repeat was not active; [ ] = remark or other dose. In the library only some 2.8% were active in any assay of this set; here they are far more common.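 Rule for the calls, unless noted: active = inhibition above about 30% (limit read from the data); inactive = the rest.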

SMILES	RBBP9 inh	14-3-3 Bad PPI	p47phox inh	Wee1 stabilizer	eIF4E 4G PPI	RBBP9 inh conf
Cc1noc(C)c1S(=O)(=O)Nc1ccc(C(=O)N2CCC(C)CC2)cc1	18*	0	-5	4	-1	7
O=C1CSC(=S)N1/N=C/c1ccc(O)c(O)c1O	15*	96*	-97	6	84*	27*
Nc1ccccc1N1CCN(C(=O)c2ccccc2)CC1	15*	-7	-6	-1	-4	1
C/C(Cc1ccccc1)=N\NC(=O)CNC(=O)c1ccc(Cl)cc1Cl	-14	2	3	1	-3	/
O=C(NC1CCCCC1)C(c1ccc(F)cc1)N(Cc1ccccc1)C(=O)CN1C(=O)c2ccccc2S1(=O)=O (stereo unspecified)	-10	6	-14	2	0	/
COc1ccc(-c2cc(O)cc(O)c2)cc1	35*	12	-4	2	1	5
CC(C)Oc1ccc(C(=O)NC(Cc2c[nH]c3ccccc23)C(=O)NN)cc1 (stereo unspecified)	-5	-5	-5	2	-3	/
Cc1c2cc(O)c(=O)cc-2oc2cc(O)c(O)cc12	43*!	93*	-256	1	35*![fluorescence artefact?]	83*
C/C(=N\NC(=O)c1cc(-c2cccc([N+](=O)[O-])c2)n[nH]1)c1ccccc1O	0	55	16	0	4	/
O=c1[nH][nH]cc1C=NCc1cccc(C(F)(F)F)c1	2	-7	-15	0	0	/
C/C(Cc1ccccc1)=N\NC(=O)CNC(=O)c1cccc(Cl)c1	21*	-3	1	2	0	-3
O=C(Nc1cc(S(=O)(=O)N2CCOCC2)ccc1N1CCCC1)c1ccc2c(c1)S(=O)(=O)c1ccccc1C2=O	-2	15	-15	-2	4	/
CC(=O)Nc1cccc(-c2csc(NCc3ccccc3)n2)c1	15*	24	/	1	2	1
O=C1c2cccnc2C(Nc2ccc(Br)cc2Br)N1Cc1cccs1 (stereo unspecified)	-7	-6	-9	6	3	/
N#CCC(=O)c1ccccc1Oc1ccc(Cl)cc1	-5	24	-21	-3	3	/
Cc1cc(C(=O)N/N=C/c2ccc(O)c(O)c2O)c(C)n1-c1ccccc1	18*	-26	-9	1	24	73*
Cc1ccc(-c2nnc(N3CCCCC3)c3ccccc23)cc1	-3	5	-15	0	0	/
CC(Cn1nnc2ccccc21)C(=O)O (stereo unspecified)	0	2	0	-1	0	/
COc1ccc(/C=C/C(=O)Nc2ccccc2)cc1S(=O)(=O)N1CCOCC1	37*	-6	-8	-3	1	4
N#C/C(=C\c1cc(O)c(O)c(O)c1)C(N)=O	18*	9	-10	0	5	20*
CCOc1ccc(S(=O)(=O)Nc2ccc(Cl)cn2)c(C)c1C	17*	-1	-14	0	-19	3
CCOc1cccc(CN2CCN(Cc3ccc(C)o3)C(CCO)C2)c1O (stereo unspecified)	15*	-2	-5	9.3*	2	1
COc1ccc(S(=O)(=O)N(C(=O)c2ccco2)c2cc3sc(=O)oc3c3ccccc23)cc1	29*	-8	-17	-1	14	9
COc1ccc(/C=N/Nc2ncnc3c2[nH]c2ccccc23)c(OC)c1OC	-7	49	15	4	-5	/
Oc1ccc(-c2cn3c(n2)SCC3)cc1O	21*	-7	7	0	25	51*
SMILES	RBBP9 inh	14-3-3 Bad PPI	p47phox inh	Wee1 stabilizer	eIF4E 4G PPI	RBBP9 inh conf
Cc1ccc(Nc2nc(-c3ccc(O)c(O)c3)cs2)nc1	22*	-3	-6	2	-1	46*
O=c1c(-c2ccco2)[n+]([O-])c2ccccc2n1OCc1ccccc1F	15*	-2	-7	0	-2	4
CCOC(=O)C1CCCN(C(=O)COc2ccc(S(=O)(=O)N(CC)c3ccccc3)cc2)C1 (stereo unspecified)	5	-9	-4	-1	-1	/
CCCS(=O)(=O)Nc1ccc2cn[nH]c2c1	17*	-3	-6	-4	1	-1
CC(Cn1cnc2ccccc21)C(=O)O (stereo unspecified)	15*	-7	-5	-2	0	7
C=CCNC(=O)O/N=C/c1csc([N+](=O)[O-])c1	0	-14	-9	1	1	/
O=C(c1ccccc1)N1CCN(c2ccc([N+](=O)[O-])cc2-n2cccc2)CC1	14*	1	-10	-2	-8	1
CCc1ccccc1NC(=O)CSc1nnc(Cn2nnc3ccccc32)n1C	15*	-6	8	-1	-2	5
O=C(Nc1ccc2c(c1)OCO2)c1cnn2c(C(F)(F)F)cc(-c3ccco3)nc12	0	-11	-11	1	0	/
Cc1cccc2cc(C3CC(c4ccco4)=NN3C(=O)CCC(=O)O)c(Cl)nc12 (stereo unspecified)	-3	3	-13	-2	1	/
CCNS(=O)(=O)c1ccc(CCC(=O)NCCC2=CCCCC2)cc1	-3	-2	-16	1	3	/
O=C1c2ccccc2NC(c2cccc(O)c2)N1Cc1ccco1 (stereo unspecified)	15*	-18	-15	-1	3	29*
CCOc1ccc(S(=O)(=O)Nc2nc3ccccc3nc2Nc2ccc(N3CCOCC3)cc2)cc1	17*	-5	-11	1	6	11
O=C1CSC2(N1)C1CC3CC(C1)CC2C3 (stereo unspecified)	-5	2	-11	0	-3	/
Cc1ccc(S(=O)(=O)N(C)c2ccccc2)cc1	14*	3	-8	-1	5	-11
O=C(COC(=O)c1ccccc1-c1nc2ccccc2s1)NC1CCS(=O)(=O)C1 (stereo unspecified)	-5	-3	-5	-1	-1	/
COC(C[C@H](O)[C@@H](C)[C@H](O)COCc1ccccc1)OC	/	-3	-29	/	4	/
CC1CCc2cc(F)ccc2N1C(=O)CCl (stereo unspecified)	-1	-3	-6	2	0	/
CC(C)CC(CO)N1CCN(C(=O)c2ccc(C(C)(C)C)cc2)CCC1=O (stereo unspecified)	-7	-7	-5	-3	-7	/
CCOC(=O)C1CCCN(Cc2c(F)cccc2Cl)C1 (stereo unspecified)	-5	30	3	0	-2	/
CCN(CC)c1ccc(NC(=O)c2ccc3c(c2)c(C)c(C)n3C)cc1	30*	21	-75	3	23	28*
COc1ccc(S(=O)(=O)NC2CC(C)(C)NC(C)(C)C2)cc1C(C)C	5	6	-2	3	-1	/
N#Cc1ncc(C(F)(F)F)cc1Sc1ccc(N)cc1	19*	3	-4	3	2	7
COC(=O)C1CSc2[nH]c(=O)sc2C1c1ccc(O)c(OC)c1 (stereo unspecified)	14*	-3	-14	1	2	1
Cc1ccc(S(=O)(=O)N2CCOC2CNC(=O)C(=O)NCc2ccncc2)cc1 (stereo unspecified)	-6	6	-2	-1	-2	/
O=C(COC(=O)CNC(=O)c1ccccc1F)Nc1cccnc1Cl	-7	-5	-5	-1	0	/

Screens as filed in PubChem.
